Data: ChEMBL document CHEMBL2057172, “Investigation of 7-benzylidenenaltrexone derivatives as resistance reverser for chloroquine-resistant Plasmodium chabaudi” (Bioorg Med Chem Lett, 2012)
Activity calls are given as the source filed them. No cut-off for these calls is given here.

Columns and labels:
[1] = biological target: T1, Glutathione reductase, putative (Plasmodium chabaudi) (UniProt A0A077YEX9); test: Inhibition of Plasmodium chabaudi glutathione reductase assessed as residual reduced glutathione level after 30 mins in absence of glutathione S-transferase
Outline: (§1)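 Compounds were incubated with GSH, with or without GST, at 37 °C for 30 min. The residual GSH ratio was obtained from the absorbance of the medium.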

[2] = biological target: T1, Glutathione reductase, putative (Plasmodium chabaudi); test: Inhibition of Plasmodium chabaudi glutathione reductase assessed as residual reduced glutathione level after 30 mins in presence of glutathione S-transferase; outline: as §1
[3] = test system: Plasmodium chabaudi; test: Antimalarial activity against chloroquine-resistant Plasmodium chabaudi infected in mouse assessed as reversal of chloroquine-resistance at 10 mg/kg, po administered 4 days after post infection; assay type: functional, organism-based; design: dose 10 mg/kg
Outline: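 Mice infected with CQ-resistant P. chabaudi. Test compounds were given perorally at 10 mg/kg, alongside CQ at 3 mg/kg given intraperitoneally. Resistance reversal was read at day 4 after infection. Groups were compared by one-way ANOVA followed by Dunnett's test.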

T1 sequence (A0A077YEX9 as listed by the source): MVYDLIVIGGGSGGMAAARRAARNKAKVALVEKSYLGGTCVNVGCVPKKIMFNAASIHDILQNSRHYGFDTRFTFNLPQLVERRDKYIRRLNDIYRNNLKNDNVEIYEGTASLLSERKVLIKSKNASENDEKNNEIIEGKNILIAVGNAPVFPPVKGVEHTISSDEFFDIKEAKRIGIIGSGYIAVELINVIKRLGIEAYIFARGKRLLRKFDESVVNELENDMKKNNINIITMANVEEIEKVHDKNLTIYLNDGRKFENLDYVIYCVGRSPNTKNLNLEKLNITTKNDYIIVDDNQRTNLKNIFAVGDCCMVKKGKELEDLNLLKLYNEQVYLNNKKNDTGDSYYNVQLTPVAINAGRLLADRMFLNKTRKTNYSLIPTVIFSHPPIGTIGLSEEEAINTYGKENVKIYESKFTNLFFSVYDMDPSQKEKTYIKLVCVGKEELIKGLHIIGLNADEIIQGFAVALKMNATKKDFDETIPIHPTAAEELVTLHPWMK

SMILES	inhibition [1]	inhibition [2]	Activity [3]
O=C1[C@@H](Cc2ccccc2)C[C@@]2(O)[C@H]3Cc4ccc(O)c5c4[C@@]2(CCN3CC2CC2)[C@H]1O5	inactive	inactive	–
O=C1/C(=C/c2ccc(F)cc2)C[C@@]2(O)[C@H]3Cc4ccc(O)c5c4[C@@]2(CCN3CC2CC2)[C@H]1O5	–	–	Active
COc1ccc(/C=C2\C[C@@]3(O)[C@H]4Cc5ccc(O)c6c5[C@@]3(CCN4CC3CC3)[C@@H](O6)C2=O)cc1	–	–	Active
O=C1/C(=C/c2ccccc2)C[C@@]2(O)[C@H]3Cc4ccc(O)c5c4[C@@]2(CCN3CC2CC2)[C@H]1O5	–	–	Active
